PABP FP inh: blocks human PABP binding to poly(A) RNA | fluorescence polarization | P11940 | inhibition, % at 35 µM | 290,000 tested, 1% active;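 note: calls also rest on retests at 20 µM and on dose response follow-up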
Target sequence (P11940 whole entry, looked up): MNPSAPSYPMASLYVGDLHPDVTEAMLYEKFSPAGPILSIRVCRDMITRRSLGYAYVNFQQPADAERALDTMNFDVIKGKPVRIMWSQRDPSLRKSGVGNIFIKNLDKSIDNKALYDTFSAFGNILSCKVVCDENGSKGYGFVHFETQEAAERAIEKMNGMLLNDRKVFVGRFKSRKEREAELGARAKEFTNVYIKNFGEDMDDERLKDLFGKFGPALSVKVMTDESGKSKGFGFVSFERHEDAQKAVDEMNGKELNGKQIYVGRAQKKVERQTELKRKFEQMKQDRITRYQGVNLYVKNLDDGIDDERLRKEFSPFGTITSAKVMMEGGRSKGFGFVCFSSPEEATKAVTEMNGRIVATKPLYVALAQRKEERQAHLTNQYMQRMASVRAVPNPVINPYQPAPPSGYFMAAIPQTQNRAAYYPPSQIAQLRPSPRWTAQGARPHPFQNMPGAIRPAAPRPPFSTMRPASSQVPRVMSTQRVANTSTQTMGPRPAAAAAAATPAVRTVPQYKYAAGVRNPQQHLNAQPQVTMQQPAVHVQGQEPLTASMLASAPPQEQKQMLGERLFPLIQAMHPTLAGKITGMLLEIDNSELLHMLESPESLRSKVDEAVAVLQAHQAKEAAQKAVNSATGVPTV
HCV NS3 hel inh: HCV NS3 helicase inhibition; NS3 helicase DNA unwinding, Cy5 molecular beacon fluorescence; inhibition, % at 10.9 µM; 290,000 tested, 0.56% active; AID 1800;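 active = inhibition above the mean of all tested compounds plus 3 SD, set per campaign, cut at about 35% in these data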;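 note: 0% = DMSO wells and 100% = thioflavine S control wells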
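Control set: DMSO versus 110 µM thioflavine S; Material: NS3 helicase fragment of HCV; Measured by: Cy5 fluorescence at 0 and 60 min, beacon hairpin quenching; Read-out basis: percent inhibition from t60/t0 fluorescence ratio; Times: reaction time 60 min, 25 °C; Repeats: single replicate; Compound dosing: single dose, 10.9 µM nominal final, DMSO 0.8% final.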
PABP1 MLLE inh: blocks PAM2 peptide binding to the PABP1 MLLE domain. P11940. GST-MLLE / FITC-PAM2 fluorescence polarization. inhibition, % at 20 µM. 360,000 tested, 0.36% active. AID 588489; in the data active = inhibition above about 35%, passing the limit was not always enough;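 note: plate controls were DMSO wells with GST-MLLE for no effect and wells lacking GST-MLLE protein for full effect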
eIF4H inh: inhibitors of RNA binding by human eIF4H. Q15056. inhibition, % at 35 µM. eIF4H fluorescence polarization binding assay. AID 2012. 290,000 tested, 0.94% active;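 note: calls also rest on retests at 20 µM and on dose response follow-up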
ZTA counter: blocks Epstein-Barr virus ZTA, an EBNA-1 counter-screen; P03206; inhibition, % at 11 µM; ZTA-DNA binding, fluorescence polarization; AID 2234; 320,000 tested, 0.15% active; in the data active = inhibition above about 33%
EBNA-1 inh: blocks EBNA-1 binding to DNA | 300,000 tested, 0.34% active | inhibition, % at 14.8 µM | EBNA-1 DNA binding, fluorescence polarization; in the data active = inhibition above about 28%
Numbers without * were called inactive; nt = no result shown; + = active, no number. Most compounds without a hit are left out; they make up all but 2.1% or so of the library. Unless noted, the rule behind the calls is not given here.

SMILES	PABP FP inh	HCV NS3 hel inh	PABP1 MLLE inh	eIF4H inh	ZTA counter	EBNA-1 inh
O=C1CCC(=O)N1CCSC(=S)N1CCOCC1	-11	2	-7	-14	-4	-3
O=C(Nc1cc2c(oc1=O)CCCC2=O)c1ccc(Cl)cc1	50*	20	0	74*	-9	-12
COc1cc(C(CC(=O)N2CCCC2)c2c(OC)cc(OC)c3ccc(=O)oc23)cc(OC)c1OC (stereo not given)	28	nt	43*	52*	14	-5
CC(C)(C)C(=O)Nc1ccc(C(=O)Nc2cccc(Oc3ccc(C(=O)O)c(C(=O)O)c3)c2)cc1	-2	19	1	4	-1	12
COc1ccc(C)cc1NC(=O)C(NC(=O)c1cc(OC)c(OC)c(OC)c1)C(C)C (stereo not given)	1.6*	-9	-8	91*	7	1
CN1/C(=C\C=Nc2ccc3ccccc3c2)C(C)(C)c2ccccc21	0	8	-109	-5	8	-11
C/C(=N/Nc1nc(-c2ccccc2)cc(-c2ccccc2)n1)c1ccc(N)cc1	-7	-10	nt	-8	nt	nt
C/C(=N\NC(=O)c1cc(-c2ccco2)nc2ccccc12)c1cccnc1	+	1	0	82*	-16	-4
COc1cccc(N2CCN(Cc3nc4scc(-c5ccccc5)c4c(=O)[nH]3)CC2)c1	70*	-12	-40	79*	10	1
C=CCc1c(C)nc(SCc2nc3ccccc3c(=O)[nH]2)[nH]c1=O	-12	1	22	-8	5	-2
N#C/C(=C\c1cn(CC(=O)N2CCCCC2)c2ccccc12)C(=O)NCc1ccc2c(c1)OCO2	83*	2	-6	62*	-22	-11
CCOc1cccc(N2C(=O)CC(NNC(=O)c3ccc(Br)o3)C2=O)c1 (stereo not given)	0	-5	11	-1	-2	3
COc1ccc(N(Cc2cc(=O)[nH]c3ccccc23)C(=O)c2ccco2)cc1	9	8	19	-2	21	3
Cc1ccc(C(=O)NC(=S)Nc2c(C)ccc3nsnc23)cc1	3	-3	18	2	-11	-1
NC(=S)c1cnn2c(-c3cccc(C(F)(F)F)c3)ccnc12	2	0	38*	-4	3	-3
O=C(N/N=C/c1ccco1)c1cccc(N2CCCC2=O)c1	-2	14	-17	91*	3	-3
O=C1CC(NC(=O)C(F)(F)F)=NN1c1ccccc1	60*	-10	4	+	8	1
O=C(COC(=O)CCOc1ccccc1)NCc1ccco1	67*	8	-8	94*	-9	9
Cc1ccc(Oc2c(C=O)c3ccccc3n2C)cc1	-10	-4	-13	7	7	-7
COc1ccc(CCC(=O)OC(C)C(=O)c2ccc(C)cc2)cc1 (stereo not given)	-10	15	-8	0	1	4
COC(=O)c1sc(N2C(=O)C(=O)/C(=C(/O)c3ccc(C)cc3)C2c2ccco2)nc1C (stereo not given)	17	27	nt	10	11	-3
Cc1ccc(SCc2cc(=O)c3c(=O)n(-c4ccccc4)[nH]c3[nH]2)cc1	19*	16	17	93	-5	3
O=C(CSc1n[nH]c(-c2ccccc2Br)n1)NC(=O)NCc1ccco1	7	2	-7	2	-4	-2
COc1ccccc1CC(=O)N1CCN(c2ccc(F)cc2)CC1	nt	nt	0	nt	-3	-8
Cc1ccc(NC(=O)Nc2cc(C(F)(F)F)c[nH]c2=O)cc1	2	-15	-11	1	14	-1
SMILES	PABP FP inh	HCV NS3 hel inh	PABP1 MLLE inh	eIF4H inh	ZTA counter	EBNA-1 inh
COc1ccc2cc(C(c3nnnn3C3CCCC3)N3CCc4ccccc4C3)c(=O)[nH]c2c1 (stereo not given)	41	-5	41*	2	-9	3
COc1cc(OC)c(NC(=O)c2ccc3c(SCC(=O)O)c4c(nc3c2)CCCC4)cc1Cl	12*	30	1	81*	4	4
O=C(NC(=S)NCCC1=CCCCC1)c1ccccc1Br	13	10	45*	8	-11	4
Cc1cccc(C(=O)NCCCn2ccnc2)c1C	1	10	-15	-5	1	-3
O=C1OC(Cc2ccccn2)C(O)=C1C1=NCCCN1 (stereo not given)	-5	6	7	-5	-8	11
Cc1ccc(-n2c(C)cc3c2CCCC3=O)cc1	21	2	42*	20	2	-3
CC(C)=CC(=O)OCc1csc(CC(=O)Nc2ccccc2C)n1	-6	1	-30	3	-3	2

Screening data from PubChem BioAssay.
